Laboratory results published in ChEMBL document CHEMBL1146364, “High-throughput assay for the identification of Hsp90 inhibitors based on Hsp90-dependent refolding of firefly luciferase” (Bioorg Med Chem, 2007).
Activity calls are given as the source filed them. The rule behind the calls is not given here.

How the values were obtained:
MCF7 [1] = experiment: Antiproliferative activity against MCF7 cells after 72 hrs; format: functional, cell-based; conditions: Homo sapiens, MCF7, 72 h
Method in brief: (§1)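 Seeded at 2000 cells/well and left to attach overnight at 37 °C, 5% CO2. MCF-7 cells kept in 1:1 DMEM:Ham's F-12 with non-essential amino acids, 2 mM L-glutamine, pen/strep and 10% FBS. SkBr3 cells kept in McCoy's 5A with the same supplements. Compounds added over a range of concentrations in DMSO (1% final). After 72 h, viable cells counted by MTS/PMS. 1% DMSO wells set as 100% proliferation.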

SK-BR-3 [2] = experiment: Induction of Hsp90-dependent Her2 protein degradation in Skbr3 cells after 24 hrs by ELISA; format: functional, cell-based; conditions: Homo sapiens, SK-BR-3, 24 h
Method in brief: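 SkBr3 cells seeded at 3000/well and attached overnight, then exposed to compounds at varying concentrations for 24 h. Cell number checked under the microscope against DMSO wells. Cells then washed, fixed and permeabilized in −20 °C methanol, and blocked with 5% BSA/PBST. Probed overnight at 4 °C with rabbit anti-Her2 (1:500), then with HRP anti-rabbit IgG (1:1000) for 2 h. Read by chemiluminescence.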

[3] = (§2) Inhibition of Hsp90-dependent luciferase renaturation in rabbit reticulocyte after 30 mins by luciferase refolding assay; set-up: species or system Oryctolagus cuniculus
Method in brief: (§3)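 Luciferase in stability buffer (0.5 mg/mL) heat-denatured at 41 °C for 10 min. Compound in DMSO (1 μL) mixed with cold mix (Tris pH 7.7, Mg(OAc)2, KCl, ATP, creatine phosphate), creatine phosphokinase and denatured luciferase. Started with rabbit reticulocyte lysate diluted in 20 mM Tris-HCl pH 7.4/75 mM KCl. Ran 30 min at 25 °C, then luciferin/ATP buffer added and light read over 10 s. IC50 taken against DMSO control. Triplicates, at least two experiments.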

SK-BR-3 [4] = experiment: Antiproliferative activity against SkBr3 cells after 72 hrs; format: functional, cell-based; conditions: Homo sapiens, SK-BR-3, 72 h; method in brief: as §1
Oryctolagus cuniculus = species on record: Oryctolagus cuniculus; experiment: as §2; method in brief: as §3
MCF7 [5] = experiment: Induction of AKT degradation in MCF7 cells; format: functional, cell-based; conditions: Homo sapiens
Method in brief: (§4)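 MCF-7 cells seeded at 1×10^6 per dish and attached overnight. Compound added at varying concentrations for 36 h at 37 °C, 5% CO2. Client protein loss assessed by western blot. Controls: GA 500 nM and DMSO.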

MCF7 [6] = experiment: Induction of Her2 degradation in MCF7 cells; format: functional, cell-based; conditions: Homo sapiens; method in brief: as §4
MCF7 [7] = experiment: Induction of Raf1 degradation in MCF7 cells; format: functional, cell-based; conditions: Homo sapiens; method in brief: as §4

Row | Compound | IC50 (MCF7 [1]) | IC50 (SK-BR-3 [2]) | IC50 [3] | IC50 (SK-BR-3 [4]) | Activity (Oryctolagus cuniculus) | Activity (MCF7 [5]) | Activity (MCF7 [6]) | Activity (MCF7 [7])
1 | CC1=NN(c2ccc(Cl)cc2)C(=O)C1 | > 100 µM | > 100 µM | 2.1 µM | > 100 µM |  |  |  | 
2 | Cc1cc2nn(-c3ccc(Cl)cc3)nc2cc1NC(=O)C(C)C | > 100 µM | > 100 µM | 0.12 µM | > 100 µM |  |  |  | 
3 | Oc1ccc(O)c(SCCCCN2CCOCC2)c1 | 19 µM | 4.7 µM | 120 µM | 7.8 µM |  |  |  | 
4 | COc1ccc(C(=O)/C=C(\C)Nc2ccccc2O)cc1 | > 100 µM | 21.3 µM | 15 µM | 25 µM |  |  |  | 
5 | Cc1ccc(Nc2cc(C)c(O)c(C)c2)cc1 | 9.1 µM | 10.9 µM | 6.7 µM | 15 µM |  |  |  | 
6 | Cc1nc(N)sc1-c1csc(Nc2ccccc2)n1 | 44 µM | 61 µM | 15 µM | 55 µM |  |  |  | 
7 | Nc1ncc(-c2cccs2)s1 | > 100 µM | > 100 µM | 55 µM | > 100 µM |  |  |  | 
8 | COc1ccccc1CNC(=O)c1ccc(C)cc1 | > 100 µM | > 100 µM | 22 µM | > 100 µM |  |  |  | 
9 | CCOc1ccccc1NC(=O)CSc1ccccn1 | > 100 µM | > 100 µM |  | > 100 µM | inactive |  |  | 
10 | Cc1c(Cc2ccccc2)sc(NC(=O)c2ccc([N+](=O)[O-])cc2)c1C(N)=O | 41 µM | 64 µM |  | 55 µM | inactive |  |  | 
11 | CCOc1ccc(Nc2nc(-c3sc(NC(C)=O)nc3C)cs2)cc1 | 2.1 µM | 12.5 µM | 1.9 µM | 15 µM |  | Active | Active | Active
12 | C=CCOc1ccccc1/C=C1\C(=O)N(c2cccc(Cl)c2)N=C1C | 34 µM | 51.6 µM | 4.5 µM | 39 µM |  |  |  | 
13 | CCOC(=O)Oc1ccc2c(c1)C(C)=CC(C)(C)N2 | 3 µM | 4.4 µM | 16 µM | 2.4 µM |  | Active | Active | Active
14 | O=C(CSc1nnnn1-c1ccc(F)cc1F)Nc1ccc2c(c1)OCCO2 | > 100 µM | > 100 µM | 4.4 µM | > 100 µM |  |  |  | 
15 | Oc1c(C(Nc2cccc(Cl)c2)c2ccncc2)ccc2cccnc12 (stereo unspecified) | 4 µM | 33 µM | 36 µM | 23 µM |  |  |  | 
16 | CCc1ccc(O)c(/N=C/c2cccc(C)c2O)c1 | 25 µM | 8.9 µM | 7 µM | 9 µM |  |  |  | 
17 | N#CC1=C(N)N2C(=C(C#N)C1c1cccs1)Sc1ccccc12 (stereo unspecified) | > 100 µM | 67 µM | 13 µM | 42 µM |  |  |  | 
18 | CSc1nnc2c(n1)OC=Nc1ccccc1-2 | > 100 µM | > 100 µM | 15 µM | > 100 µM |  |  |  | 
19 | COc1ccc(/C=C2/SC(=O)NC2=O)cc1OC | > 100 µM | > 100 µM | 190 µM | > 100 µM |  |  |  | 
20 | CCNC(=O)c1c(N)sc2c1CCCCC2 | 93 µM | 44 µM | 23 µM | 76 µM |  |  |  | 
